Experimental data taken from the RNAGym collection of RNA variant scans (doi:10.1126/science.aae0568).
This sample holds only a part of the variants without activity.

B1: tRNA (parent)
chain: GUUCCGUUGGCGUAAUGGUAACGCGUCUCCCUCCUAAGGAGAAGACUGCGGGUUCGAGUCCCGUACGGAACG

Variants of: B1
Assay: yeast fitness relative to wild type (ratio to wild type); higher = fitter; tRNA-Arg(CCU), competitive growth, 37 C, YPD
Procedure, shortened: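 Start and end populations of a pooled competition were compared by 100-nucleotide paired-end sequencing of gene amplicons. The Saccharomyces cerevisiae strains carried tRNA-Arg(CCU) gene variants at the native genomic locus, synthesised with a 3% per-site mutation rate at 69 sites, and competed in YPD at 37°C for 24 hours in six parallel replicates. Darwinian fitness relative to wild type was based on the change in genotype frequencies. Genotypes required ≥ 100 starting reads, and estimates < 0.5 were set to 0.5.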

Row | Variant | yeast fitness
1 | G23C U32A C66U | ≤ 0.5
2 | G23A U47C C49U | ≤ 0.5
3 | G23C C30G G63A | ≤ 0.5
4 | C22U U35C A37C | ≤ 0.5
5 | C24A A45G A65U | 0.552
6 | C22U G48C | 0.863
7 | G23C C60G C61U | ≤ 0.5
8 | C22U U53C G68C | ≤ 0.5
9 | G23C G63C | 0.594
10 | G23C G63A | 0.51
11 | G23A G25C G51A | 0.661
12 | G23A C30A U54C C55U | ≤ 0.5
13 | C22U G58C A65C | ≤ 0.5
14 | C24A A36G A42G A43G G48A | ≤ 0.5
15 | G23A C30U C62A | 0.561
16 | G23C A36U G51C | ≤ 0.5
17 | C24A A43U U59A C61U | ≤ 0.5
18 | G23C C31A C62U A70G | ≤ 0.5
19 | C24A C27G U53C C55U | ≤ 0.5
20 | G23C C27A A57U A69U | ≤ 0.5
21 | G23A C29A C31U A42G A43C U54G | ≤ 0.5
22 | G23A A43C G44A A65G | 0.637
23 | G23C C30G A37U C62U A65U | ≤ 0.5
24 | G23A A36G C55G A69U | 0.567

Row | Variant | yeast fitness
25 | C24A C27G C29A A70G | ≤ 0.5
26 | G23C A37G C55G G67A | ≤ 0.5
27 | C22U G50U G63A | ≤ 0.5
28 | C22U G25C U28C A36G G51A G67A | ≤ 0.5
29 | G23C C30G A37U A45C C46G | ≤ 0.5
30 | G23A C29G U32C A45U C60G C61U A69G | ≤ 0.5
31 | G23A G41C C49G | 0.854
32 | G23C U26C | 0.624
33 | C24A C33A A37U G50C C61U | ≤ 0.5
34 | G23A C33G A69C | ≤ 0.5
35 | G23C C31U | 0.579
36 | G23C C30G | 0.511
37 | G23C U26A C29G A36U | 0.68
38 | G23A C24U A37C G41C U54C U64C | ≤ 0.5
39 | G23C C24A G50A A70U | ≤ 0.5
40 | G23C G68A A69U | ≤ 0.5
41 | G23C G44C G68C | ≤ 0.5
42 | G23C C33A G50C G58C A70G | 0.548
43 | C22U U28C C29G C33A C62U G63A U64A | ≤ 0.5
44 | G23A C30U | 0.68
45 | G23U A69C | 0.695
46 | G23A C29U C31U A42G | ≤ 0.5
47 | G23C C31A C49G C55A | 0.534
48 | G23A G58C A70C | 0.582

Row | Variant | yeast fitness
49 | C22U G48A C55U | 0.599
50 | G23A C30U C55A G63A | ≤ 0.5
51 | G23A U26A U28A C29G | ≤ 0.5
52 | G23A A57C C62G | 0.625
53 | G23A C30U A37U G41C | 0.634
54 | G23C C46U G67A | 0.564
55 | G23C C24U A37C G50C | ≤ 0.5
56 | G23A A42G A45U G63C U64C A65G | ≤ 0.5
57 | G23A A42G | 0.747
58 | G23C U28A A65G | ≤ 0.5
59 | G23C G25A C61U | 0.536
60 | G23C C49G G51C G52A | ≤ 0.5
61 | G23A C30U C62A G68A | 0.575
62 | G23A C29U C30A A42U U53A | ≤ 0.5
63 | G23A C46A G58A | 0.566
64 | C24A A43U A45C | ≤ 0.5
65 | G23C C24U A37C U53C | ≤ 0.5
66 | G23A A36U G39C C66U | ≤ 0.5
67 | C22U G39C G48C | 0.516
68 | C22U G67C | 0.822
69 | G23C G51A C61G A69U | ≤ 0.5
70 | C24A C33A | 0.587
71 | G23A U26G A65C | ≤ 0.5
72 | C24A A45G G50A | ≤ 0.5

Row | Variant | yeast fitness
73 | C22U G44C G48A G51A | 0.57
74 | G23A C66G | 0.659
75 | G23A C66A | 0.535
76 | G23A C66U | 0.824
77 | G23C G38C A40U G58C | ≤ 0.5
78 | G23C G25C C55G | ≤ 0.5
79 | G23C C27U C29U G51A | 0.645
80 | C22U U32C A45U C46U A57U | ≤ 0.5
81 | C22U U28C C49A | ≤ 0.5
82 | G23C C33A G50C G58C | ≤ 0.5
83 | G23C A36U G52C | ≤ 0.5
84 | G23A C24U | 0.94
85 | G23A A42U C61G U64A | ≤ 0.5
86 | C24A C33A C34A C62A | ≤ 0.5
87 | G23C C60G C61U G68A | ≤ 0.5
88 | C22U G25C C33A | 0.552
89 | G23C A42G G56A | ≤ 0.5
90 | G23C C61U C66G A70U | 0.562
91 | G23C C61U A70U | 0.6
92 | G23C C24G C34U G39A A45C | ≤ 0.5
93 | C24A A36G A37G | ≤ 0.5
94 | G23A A37U C49G C55G | 0.556
95 | G23C C60A A70U | 0.536
96 | G23A C27U C34U A45C A70U | 0.57

Row | Variant | yeast fitness
97 | G23C C29U A36C C49G A70U | 0.53
98 | G23C C24A G38A C62A A69G | ≤ 0.5
99 | G23C C27A A57U | ≤ 0.5
100 | G23A G38A G67C | ≤ 0.5
101 | G23C G39C A42U G52U U53A | ≤ 0.5
102 | C24A C31G C62A | 0.594
103 | C22U U32G C34U G38U A40G C55G A70U | ≤ 0.5
104 | G23C C27U G56A G63C | 0.573
105 | C22U U28A C29U G38A | ≤ 0.5
106 | C24A A43U G51C G52C | ≤ 0.5
107 | G23A U47A | 0.796
108 | G23A C27U A37U | 0.58
109 | G23C G25A | 0.818
110 | G23A C30U A37C A57C | ≤ 0.5
111 | G23C C31A C62A | 0.527
112 | G23C U26C C46G C55U | ≤ 0.5
113 | C22U U28A A37U G51C C66U | 0.606
114 | G23C C49G | 0.563
115 | G23C G38A C61U | 0.578
116 | G23A C62U A69U | 0.642
117 | C22U U64C C66U | 0.7
118 | C22U G38A | 0.748
119 | G23A A36G C55G G63A A69U | ≤ 0.5
120 | G23C C24G C34G C46U U54G | ≤ 0.5

Row | Variant | yeast fitness
121 | G23C G41C G68A | ≤ 0.5
122 | G23C U26C A37G A40G A42G U64C | ≤ 0.5
123 | G23A C29U C30A G67A | ≤ 0.5
124 | G23A U53G | ≤ 0.5
125 | G23C G39A | 0.669
126 | G23C G50C G52A | 0.698
127 | G23C C49A U59C G67A A69G | ≤ 0.5
128 | G23C A37C A45G C49G | 0.671
129 | C22U U28A C33G G58A C66U | ≤ 0.5
130 | G23C A42G | 0.575
131 | G23A G63A | 0.7
132 | C22U G52C U54C | ≤ 0.5
133 | G23C C49G G63A | ≤ 0.5
134 | G23U | 0.779
135 | G23C | 0.653
136 | G23A | 0.741
137 | G23C C24A C30G A40U U47A G51C | 0.506
138 | C24A A36C | 0.531
139 | G23C G25A G48C | 0.594
140 | C24A C31U A45U A69U | ≤ 0.5
141 | G23C A40C | 0.666
142 | C22U U53C C61G G67A A69C | ≤ 0.5
143 | G23C C66G | ≤ 0.5
144 | G23C C66A | ≤ 0.5

Row | Variant | yeast fitness
145 | C22U U35A | 0.553
146 | G23A C31U A70U | 0.528
147 | G23A C29A C61U | ≤ 0.5
148 | C22U U53G | ≤ 0.5
149 | C22U U53A | 0.673
150 | G23A C31U C33G A65G | ≤ 0.5
151 | G23A C24U C61U | 0.64
152 | C22U G25C C62U | 0.67
153 | C24A A42G U47C U59C | ≤ 0.5
154 | G23C C62G | 0.692
155 | G23C C24U A57C G63A C66G | ≤ 0.5
156 | C24A C31U C46U | 0.785
157 | C24A A65U | 0.549
158 | C24A A65G | 0.654
159 | G23A C24G A37C | 0.506
160 | C22U G44A C46G G51A C66G | ≤ 0.5
161 | C24A A43G G63U U64A | ≤ 0.5
162 | G23C G58A | 0.6
163 | G23C G58U | 0.565
164 | C22U G38C A65U C66U | 0.547
165 | C24A C29A A40U A43G C49G | ≤ 0.5
166 | G23U A36C C46U G50C G67C | ≤ 0.5
167 | C22U G25A U54C A65U | 0.555
